# Results as given in ChEMBL document CHEMBL5252639, “Exploration of cytotoxic potential and tubulin polymerization inhibition activity of cis-stilbene-1,2,3-triazole congeners” (RSC Med Chem, 2023).
# Activity calls are given as the source filed them. The calls are words filed in the database; no cut-off is given here.
# What was measured:
# [1] = test system: HCT-116; experiment: Induction of apoptosis in human HCT-116 cells assessed as viable cells at 1.62 uM measured after 24 hrs by Annexin V-FITC/propidium iodide staining based flow cytometry (reference value: 99.71%); type: functional; conditions: read-out: Activity
# [2] = test system: HCT-116; experiment: Induction of apoptosis in human HCT-116 cells assessed as formation of membrane blebs at 1.62 uM measured for 24 hrs by AO/EB staining based microscopic analysis; type: functional, cell-based
# [3] = molecular target: Tubulin; experiment: Inhibition of tubulin polymerization in human HCT-116 cells; type: cell-based
# [4] = molecular target: T1, Tubulin (Homo sapiens) (UniProt P68371+Q9H4B7+P0DPH7+P68366+Q13509+Q71U36+P04350+Q3ZCM7+P07437+P68363+Q9BQE3+Q6PEY2+Q13885+Q9BVA1+Q9BUF5); experiment: Inhibition of tubulin polymerization in human HCT-116 cells at 6.50 uM measured after 1 hr relative to control; type: cell-based; conditions: dose 6.5 µM
# [5] = test system: B16-F10; experiment: Cytotoxicity against mouse B16-F10 cells assessed as inhibition of cell growth measured for 24 hrs by MTT assay; type: functional, cell-based; conditions: B16-F10, 24 h
# Outline: (§1)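 Cells were kept at 37 °C with 5% CO2 in suitable medium with 10% FBS and 1% antibiotic-antimycotic, and passaged at 80-90% confluency using 0.25% trypsin/1 mM EDTA. They were seeded at 1×10^3–4×10^3 cells/well and attached overnight. Compounds came from 10 mM DMSO stocks diluted in medium and were applied for 24 h. MTT (0.5 mg/mL) was added for 4 h at 37 °C, formazan was dissolved in DMSO, and absorbance was read at 570 nm.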
# [6] = test system: HCT-116; experiment: Induction of cell cycle arrest in human HCT-116 cells assessed as accumulation of cells at G0/G1 phase at 6.50 uM measured after 48 hrs by PI staining based flow cytometry analysis relative to control (reference value: 70.34%); type: functional; conditions: dose 6.5 µM
# [7] = test system: HCT-116; experiment: Induction of cell cycle arrest in human HCT-116 cells assessed as accumulation of cells at S phase at 1.62 uM measured after 24 hrs by PI staining based flow cytometry analysis relative to control (reference value: 5.55%)
# [8] = test system: HCT-116; experiment: Induction of apoptosis in human HCT-116 cells assessed as micronuclei formation at 3.25 to 6.50 uM measured for 24 hrs by AO/EB staining based microscopic analysis; type: functional, cell-based; conditions: dose 3.25-6.5 µM
# Outline: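 Media removed; acridine orange and ethidium bromide (10 µg/ml, equal volumes) added in 1 mL PBS. Imaged immediately by fluorescence microscopy (excitation 488 nm, emission 550 nm) at 20X.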
# [9] = test system: HCT-116; experiment: Induction of cell cycle arrest in human HCT-116 cells assessed as accumulation of cells at G0/G1 phase at 3.25 uM measured after 24 hrs by PI staining based flow cytometry analysis relative to control (reference value: 70.34%)
# [10] = test system: HCT-116; experiment: Induction of apoptosis in human HCT-116 cells assessed as viable cells at 6.50 uM measured after 24 hrs by Annexin V-FITC/propidium iodide staining based flow cytometry (reference value: 99.71%); type: functional; conditions: read-out: Activity
# [11] = test system: HCT-116; experiment: Induction of cell cycle arrest in human HCT-116 cells assessed as accumulation of cells at G2/M phase at 1.62 uM measured after 24 hrs by PI staining based flow cytometry analysis relative to control (reference value: 15.61%)
# [12] = test system: A549; experiment: Cytotoxicity against human A549 cells assessed as inhibition of cell growth measured for 24 hrs by MTT assay; type: functional, cell-based; conditions: A549, 24 h; outline: as §1
# [13] = test system: HCT-116; experiment: Induction of apoptosis in human HCT-116 cells assessed as late apoptotic cells at 6.50 uM measured after 24 hrs by Annexin V-FITC/propidium iodide staining based flow cytometry (reference value: 0.00%); type: functional; conditions: dose 6.5 µM
# [14] = test system: HCT-116; experiment: Induction of cell cycle arrest in human HCT-116 cells assessed as accumulation of cells at G2/M phase at 3.25 uM measured after […] by PI staining based flow cytometry analysis relative to control (reference value: 15.61%); type: functional
# [15] = test system: HCT-116; experiment: Induction of morphological change in human HCT-116 cells assessed as cell rounding incubated for 24 hrs by phase contrast microscopic analysis; type: functional, cell-based; conditions: dose 1.62-6.5 µM
# Outline: (§2)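 HCT-116 plated at 1 × 10^6 cells/mL in RPMI + 10% FBS and allowed to adhere 24 h at 37 °C, 5% CO2. […] After 24 h, morphology imaged by phase-contrast microscopy at 20X.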
# [16] = test system: HCT-116; experiment: Induction of apoptosis in human HCT-116 cells assessed as cell rounding at 1.62 uM measured for 24 hrs by AO/EB staining based microscopic analysis; type: functional
# [17] = test system: HCT-116; experiment: Induction of morphological change in human HCT-116 cells assessed as change in cell shape incubated for 24 hrs by phase contrast microscopic analysis; type: functional, cell-based; conditions: dose 1.62-6.5 µM; outline: as §2
# [18] = test system: HCT-116; experiment: Induction of apoptosis in human HCT-116 cells assessed as necrotic cells at 6.50 uM measured after 24 hrs by Annexin V-FITC/propidium iodide staining based flow cytometry (reference value: 0.00%); type: functional; conditions: dose 6.5 µM
# [19] = molecular target: T1, Tubulin (Homo sapiens); experiment: Inhibition of tubulin polymerization in human HCT-116 cells at 1.62 uM measured after 1 hr relative to control; type: cell-based
# [20] = test system: HCT-116; experiment: Induction of cell cycle arrest in human HCT-116 cells assessed as accumulation of cells at G0/G1 phase at 1.62 uM measured after 24 hrs by PI staining based flow cytometry analysis relative to control (reference value: 70.34%)
# [21] = molecular target: T1, Tubulin (Homo sapiens); experiment: Inhibition of tubulin polymerization in human HCT-116 cells at 3.25 uM measured after 1 hr relative to control; type: cell-based
# [22] = test system: HCT-116; experiment: Induction of apoptosis in human HCT-116 cells assessed as late apoptotic cells at 1.62 uM measured after 24 hrs by Annexin V-FITC/propidium iodide staining based flow cytometry (reference value: 0.00%); type: functional
# [23] = test system: BT-474; experiment: Cytotoxicity against human BT-474 cells assessed as inhibition of cell growth measured for 24 hrs by MTT assay; type: functional, cell-based; conditions: BT-474, 24 h; outline: as §1
# [24] = test system: HCT-116; experiment: Induction of apoptosis in human HCT-116 cells assessed as cell fragmentation measured for 24 hrs by DAPI staining based microscopic analysis; type: functional; conditions: dose 1.62-6.5 µM
# Outline: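 Cells were seeded at 1×10^6 cells/well in 24-well plates and cultured 24 h. […] After PBS washing they were fixed in 4% paraformaldehyde for 30 min, permeabilized with 0.1% Triton X for 15 min, and stained with 1 µM DAPI for 15 min. Imaging used fluorescence microscopy (ex 350/em 460 nm) at 20X.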
# [25] = test system: HCT-116; experiment: Induction of apoptosis in human HCT-116 cells assessed as early apoptotic cells at 1.62 uM measured after 24 hrs by Annexin V-FITC/propidium iodide staining based flow cytometry (reference value: 0.28%); type: functional
# [26] = Cytotoxicity against human HaCaT cells assessed as inhibition of cell growth measured for 24 hrs by MTT assay; type: toxicity, cell-based; outline: as §1
# [27] = test system: HCT-116; experiment: Induction of apoptosis in human HCT-116 cells assessed as early apoptotic cells at 6.50 uM measured after 24 hrs by Annexin V-FITC/propidium iodide staining based flow cytometry (reference value: 0.28%); type: functional; conditions: dose 6.5 µM
structure (smiles),measurement,setting,value
COc1ccc(/C=C(/C(=O)OCc2cn(Cc3cc(F)ccc3F)nn2)c2ccc(OC)c(OC)c2)cc1OC,viability at 1.62 µM,[1],81.7%
same,Activity,[2],Active
same,IC50,[3],4.51 µM
same,inhibition,[4],65.2%
same,IC50,[5],15.1 µM
same,Activity,[6],38.48%
same,Activity,[7],7.32%
same,Activity,[8],Active
same,Activity,[9],50.62%
same,viability at 6.5 µM,[10],27.5%
same,Activity,[11],22.06%
same,IC50,[12],11.3 µM
same,Activity,[13],49.32%
same,Activity,[14],38.72%
same,Activity,[15],Dose-Dependent Effect
same,Activity,[16],Active
same,Activity,[17],Dose-Dependent Effect
same,Activity,[18],12.94%
same,inhibition,[19],33.4%
same,Activity,[20],70.12%
same,inhibition,[21],36.5%
same,Activity,[22],0.16%
same,IC50,[23],12.9 µM
same,Activity,[24],Dose-Dependent Effect
same,Activity,[25],18.1%
same,IC50 at 24 h,[26],72.2 µM
same,Activity,[27],10.71%
